ChEMBL document CHEMBL1811814, “Synthesis and evaluation of indole, pyrazole, chromone and pyrimidine based conjugates for tumor growth inhibitory activities--development of highly efficacious cytotoxic agents” (Eur J Med Chem, 2010)

How the values were obtained:
Type in all cases: functional
Parameters in all cases: scale not given: the % may be the effect or the level left
[1] = test system: HL-60(TB); assay: Growth inhibition of human HL-60(TB) cells assessed tumor cell growth at 10^-5 M
Method in brief: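 HL-60(TB), part of the 60-line panel, tested at a single concentration of 10^-5 M. The read-out is percent tumor cell growth relative to untreated growth.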

[2] = test system: NCI-H23; assay: Growth inhibition of human NCI-H23 cells assessed tumor cell growth at 10^-5 M
Method in brief: (§1)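 NCI 60-human-tumor-cell-line panel screen. Each compound was tested at a single concentration of 10^-5 M, and percent growth of tumor cells was recorded for each cell line. Growth inhibition was expressed from these percent-growth values.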

[3] = test system: HOP-62; assay: Growth inhibition of human HOP62 cells assessed tumor cell growth at 10^-5 M; method in brief: as §1
[4] = test system: EKVX; assay: Growth inhibition of human EKVX cells assessed tumor cell growth at 10^-5 M; method in brief: as §1
[5] = test system: UACC-62; assay: Growth inhibition of human UACC62 cells assessed tumor cell growth at 10^-5 M
Method in brief: (§2)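 Single-dose screen at 10^-5 M across the 60 human tumor cell line panel, run to NCI standards. The value is the percent growth of each cell line in the presence of compound. Compounds active at this dose moved on to five-concentration testing (10^-4 to 10^-8 M).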

[6] = test system: UACC-257; assay: Growth inhibition of human UACC257 cells assessed tumor cell growth at 10^-5 M; method in brief: as §2
[7] = test system: MDA-MB-435; assay: Growth inhibition of human MDA-MB-435 cells assessed tumor cell growth at 10^-5 M; method in brief: as §1
[8] = test system: HOP-92; assay: Growth inhibition of human HOP92 cells assessed tumor cell growth at 10^-5 M; method in brief: as §1
[9] = test system: IGROV-1; assay: Growth inhibition of human IGROV1 cells assessed tumor cell growth at 10^-5 M; method in brief: as §1
[10] = test system: T47D; assay: Growth inhibition of human T47D cells assessed tumor cell growth at 10^-5 M; method in brief: as §2
[11] = test system: SK-MEL-28; assay: Growth inhibition of human SK-MEL-28 cells assessed tumor cell growth at 10^-5 M; method in brief: as §1
[12] = test system: COLO 205; assay: Growth inhibition of human COLO205 cells assessed tumor cell growth at 10^-5 M; method in brief: as §1
[13] = test system: ACHN; assay: Growth inhibition of human ACHN cells assessed tumor cell growth at 10^-5 M; method in brief: as §1
[14] = test system: CCRF-CEM; assay: Growth inhibition of human CCRF-CEM cells assessed tumor cell growth at 10^-5 M; method in brief: as §1
[15] = test system: 786-0; assay: Growth inhibition of human 786-0 cells assessed tumor cell growth at 10^-5 M; method in brief: as §1
[16] = test system: SK-MEL-2; assay: Growth inhibition of human SK-MEL-2 cells assessed tumor cell growth at 10^-5 M; method in brief: as §1
[17] = test system: Malme-3M; assay: Growth inhibition of human MALME-3M cells assessed tumor cell growth at 10^-5 M; method in brief: as §1
[18] = test system: SK-OV-3; assay: Growth inhibition of human SKOV3 cells assessed tumor cell growth at 10^-5 M; method in brief: as §1
[19] = test system: BT-549; assay: Growth inhibition of human BT549 cells assessed tumor cell growth at 10^-5 M; method in brief: as §1
[20] = test system: SN12C; assay: Growth inhibition of human SN12C cells assessed tumor cell growth at 10^-5 M; method in brief: as §1
[21] = test system: SNB-19; assay: Growth inhibition of human SNB19 cells assessed tumor cell growth at 10^-5 M; method in brief: as §2
[22] = test system: NCI-H322M; assay: Growth inhibition of human NCI-H322M cells assessed tumor cell growth at 10^-5 M; method in brief: as §1
[23] = test system: MDA-MB-468; assay: Growth inhibition of human MDA-MB-468 cells assessed tumor cell growth at 10^-5 M; method in brief: as §1
[24] = test system: MCF7; assay: Growth inhibition of human MCF7 cells assessed tumor cell growth at 10^-5 M; method in brief: as §1
[25] = test system: MDA-MB-231; assay: Growth inhibition of human MDA-MB-231 cells assessed tumor cell growth at 10^-5 M; method in brief: as §1
[26] = test system: RXF 393; assay: Growth inhibition of human RXF393 cells assessed tumor cell growth at 10^-5 M; method in brief: as §1
[27] = test system: NCI/ADR-RES; assay: Growth inhibition of human NCI/ADR-RES cells assessed tumor cell growth at 10^-5 M; method in brief: as §1
[28] = test system: KM12; assay: Growth inhibition of human KM12 cells assessed tumor cell growth at 10^-5 M; method in brief: as §1
[29] = test system: SNB-75; assay: Growth inhibition of human SNB75 cells assessed tumor cell growth at 10^-5 M; method in brief: as §2
[30] = test system: SF-539; assay: Growth inhibition of human SF539 cells assessed tumor cell growth at 10^-5 M; method in brief: as §1

Structure (SMILES): Cc1ccc(S(=O)(=O)n2cc(/C=C3\C(=O)Nc4ccccc43)c3ccccc32)cc1
- Activity [1]: 100.6%
- Activity [2]: 89.8%
- Activity [3]: 98.5%
- Activity [4]: 93.8%
- Activity [5]: 64%
- Activity [6]: 84%
- Activity [7]: 93.2%
- Activity [8]: 67.4%
- Activity [9]: 73%
- Activity [10]: 77.3%
- Activity [11]: 86.8%
- Activity [12]: 54.4%
- Activity [13]: 82.2%
- Activity [14]: 95.6%
- Activity [15]: 99.7%
- Activity [16]: 86.6%
- Activity [17]: 111%
- Activity [18]: 99.1%
- Activity [19]: 97.5%
- Activity [20]: 88.3%
- Activity [21]: 85.2%
- Activity [22]: 106.5%
- Activity [23]: 117.2%
- Activity [24]: 56.6%
- Activity [25]: 66.4%
- Activity [26]: 97.6%
- Activity [27]: 92.1%
- Activity [28]: 97%
- Activity [29]: 73.4%
- Activity [30]: 93.1%
